Assay results from ChEMBL document CHEMBL1129329, “Structure-activity studies of 6-substituted decahydroisoquinoline-3-carboxylic acid AMPA receptor antagonists. 2. Effects of distal acid bioisosteric substitution, absolute stereochemical preferences, and in vivo activity” (J Med Chem, 1996).

Key:
[1] = molecular target: T1, Glutamate receptor ionotropic, AMPA (Rattus norvegicus, UniProt P19490+P19491+P19492+P19493); experiment: (§1) Binding affinity against Ionotropic glutamate receptor AMPA using [3H]AMPA 19755 radioligand; type: protein-complex assay
Glutamate NMDA receptor [2] = experiment: Compound was tested for NMDA receptor antagonistic activity by measuring its ability to inhibit depolarizations induced by 40 uM NMDA in rat cortical slice preparation.; type: functional
[3] = molecular target: Glutamate receptor ionotropic, kainate; experiment: Binding affinity against Ionotropic glutamate receptor kainate using [3H]-Kainic acid 19755 radioligand; type: protein-complex assay
How it was run: (§2)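 Displacement of radioligand binding in rat cortical tissue: [3H]AMPA for AMPA sites, [3H]kainic acid for kainate sites. Assays run in triplicate unless otherwise indicated; some IC50 values come from a single assay.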

Glutamate NMDA receptor [4] = experiment: Affinity of [3H]-CGS- 19755 radioligand to rat N-methyl-D-aspartate (NMDA) receptor; type: protein-complex assay
[5] = molecular target: Glutamate receptor ionotropic, kainate; experiment: Compound was tested for Ionotropic glutamate receptor kainate antagonistic activity by measuring its ability to inhibit depolarizations induced by 10 uM kainic acid in rat cortical slice preparation.; type: functional
[6] = molecular target: T1, Glutamate receptor ionotropic, AMPA; experiment: Compound was tested for Ionotropic glutamate receptor AMPA antagonistic activity by measuring its ability to inhibit depolarizations induced by 40 uM AMPA in rat cortical slice preparation.; type: functional
[7] = molecular target: T1, Glutamate receptor ionotropic, AMPA; experiment: Antagonism at AMPA receptor by inhibition of depolarizations induced by 40 uM AMPA in rat cortical slice preparation.; type: functional
[8] = molecular target: Glutamate receptor ionotropic, kainate; experiment: Antagonism at Ionotropic glutamate receptor kainate by inhibition of depolarizations induced by 10 uM kainic acid in rat cortical slice preparation.; type: functional
Glutamate NMDA receptor [9] = experiment: Antagonism at NMDA receptor by inhibition of depolarizations induced by 40 uM NMDA in rat cortical slice preparation.; type: functional
[10] = molecular target: T2, Glutamate receptor ionotropic, AMPA (Rattus norvegicus) (UniProt P19491+P19492+P19493+P19490); experiment: Compound was tested for AMPA receptor antagonistic activity by measuring its ability to inhibit depolarizations induced by 40 uM AMPA in rat cortical slice preparation at 100 uM; type: functional
[11] = molecular target: T2, Glutamate receptor ionotropic, AMPA (Rattus norvegicus); experiment: as §1; type: protein-complex assay; settings: concentration not given here; how it was run: as §2
Mus musculus [12] = experiment: Effective dose to block ATPA-induced muscle rigidity in mice at a dose of 30 mg/kg administered intraperitoneally; settings: ip
Mus musculus [13] = experiment: (§3) Effective dose to produce neurological impairments in mice using the horizontal screen assay, administered intraperitoneally; type: functional; settings: ip
How it was run: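 Mice dosed intraperitoneally 30 min before testing were placed on a horizontal screen, which was then turned upside down. Unimpaired mice climb back to the top within 2 min; failure indicates neurological impairment. This was done before MES testing.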

Mus musculus [14] = experiment: Effective dose to block maximal electroshock-induced convulsions in mice, administered intraperitoneally; type: functional; settings: ip
Mus musculus [15] = experiment: Minimum effective dose to block the lethality induced by 200 mg/kg ip dose of NMDA; type: functional; settings: route intraperitoneal
How it was run: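 Mice dosed ip 30 min before a 200 mg/kg ip NMDA challenge. Minimum effective dose is the lowest dose giving greater than 50% protection from lethality among all mice tested.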

Mus musculus [16] = experiment: as §3; type: functional; settings: ip; remark: listed apart in the source
How it was run: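 Mice dosed ip 30 min beforehand are placed on a horizontal screen, which is then turned upside down. Unimpaired mice climb back to the top within 2 min.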

[17] = molecular target: Glutamate NMDA receptor (Rattus norvegicus) (UniProt P35439+Q00959+Q00960+Q00961+Q62645+Q8VHN2+Q9R1M7); experiment: Compound was tested for NMDA receptor antagonistic activity by measuring its ability to inhibit depolarizations induced by 40 uM NMDA in rat cortical slice preparation at 100 uM; type: functional

| SMILES | IC50 [1] [µM] | IC50 [3] [µM] | IC50 (Glutamate NMDA receptor [4]) [µM] | IC50 [7] [µM] | IC50 [8] [µM] | IC50 (Glutamate NMDA receptor [9]) [µM] | also measured |
| --- | --- | --- | --- | --- | --- | --- | --- |
| O=C(O)[C@H]1C[C@@H]2C[C@H](CCc3nnn[nH]3)CC[C@@H]2CN1 | > 100 | > 100 |  | > 100 | > 100 |  |  |
| O=C(O)[C@@H]1C[C@H]2C[C@@H](OCc3nn[nH]n3)CC[C@H]2CN1 |  |  |  |  |  |  | ED50 (Mus musculus [12]): 30.6 mg/kg; ED50 (Mus musculus [13]): 21 mg/kg; ED50 (Mus musculus [14]): 24.7 mg/kg; ED50 (Mus musculus [15]): 80 mg/kg |
| O=C(O)[C@@H]1C[C@H]2C[C@@H](CS(=O)(=O)c3nnc[nH]3)CC[C@H]2CN1 (stereo in doubt; 36) | 1.7 |  |  | 2.16 | 10 | > 100 | ED50 (Mus musculus [13]): 25.2 mg/kg; ED50 (Mus musculus [14]): 9.5 mg/kg |
| O=C(O)[C@@H]1C[C@H]2C[C@@H](CSc3nn[nH]n3)CC[C@H]2CN1 (racemic) | 0.9 | 30.1 | 29.4 |  |  |  | IC50 (Glutamate NMDA receptor [2]): > 100 µM; IC50 [6]: 19.8 µM |
| O=C(O)[C@@H]1C[C@H]2C[C@@H](CCc3nn[nH]n3)CC[C@H]2CN1 (racemic) [TEZAMPANEL ANHYDROUS] |  |  |  |  |  |  | ED50 (Mus musculus [12]): 3.6 mg/kg; ED50 (Mus musculus [13]): 19.6 mg/kg; ED50 (Mus musculus [14]): 9 mg/kg |
| O=C(O)[C@@H]1C[C@H]2C[C@@H](CCCc3nnn[nH]3)CC[C@H]2CN1 |  |  |  |  |  |  | ED50 (Mus musculus [12]): > 100 mg/kg; ED50 (Mus musculus [13]): > 100 mg/kg; ED50 (Mus musculus [14]): > 100 mg/kg |
| O=C(O)[C@@H]1C[C@H]2C[C@H](CCc3cc(O)no3)CC[C@H]2CN1 | > 100 | > 100 | > 100 |  |  |  | ED50 (Mus musculus [16]): > 100 mg/kg; ED50 (Mus musculus [12]): 8.8 mg/kg; ED50 (Mus musculus [14]): 31.1 mg/kg |
| O=C(O)[C@@H]1C[C@H]2C[C@@H](CCc3nn[nH]n3)CC[C@H]2CN1 |  |  |  |  |  |  | inhibition [17]: 60% |

Further lines, with some results ahead:

| IC50 [1] [µM] | IC50 [3] [µM] | IC50 (Glutamate NMDA receptor [4]) [µM] | IC50 [7] [µM] | IC50 [8] [µM] | IC50 (Glutamate NMDA receptor [9]) [µM] | SMILES | also measured |
| --- | --- | --- | --- | --- | --- | --- | --- |
| > 10 | > 10 | > 10 |  |  |  | O=C(O)[C@@H]1C[C@H]2C[C@@H](CSc3nc[nH]n3)CC[C@H]2CN1 | IC50 (Glutamate NMDA receptor [2]): > 100 µM; IC50 [5]: > 100 µM; IC50 [6]: 68.8 µM |
| > 10 |  | > 10 | > 100 | > 100 | > 100 | O=C(O)[C@@H]1C[C@H]2C[C@H](CCP(=O)(O)O)CC[C@H]2CN1 |  |
| > 100 | > 100 | > 100 | > 100 | > 100 | > 100 | CCOC(=O)[C@@H]1C[C@H]2C[C@@H](CCC(=O)NS(C)(=O)=O)CC[C@H]2CN1C(=O)OC |  |
|  |  | 76.9 |  |  |  | O=C(O)[C@@H]1C[C@H]2C[C@H](CCc3nnn[nH]3)CC[C@H]2CN1 (stereo in doubt; (-)49) |  |
| 70.5 | > 100 | 29.8 |  |  |  | O=C(O)[C@@H]1C[C@H]2C[C@H](CSc3nn[nH]n3)CC[C@H]2CN1 (stereo in doubt; (-)28) | IC50 (Glutamate NMDA receptor [2]): 62.2 µM; IC50 [5]: > 100 µM; IC50 [6]: > 100 µM |
|  | > 100 | > 10 |  | > 100 | > 100 | O=C(O)[C@@H]1C[C@H]2C[C@@H](Cn3nnc(S)n3)CC[C@H]2CN1 (racemic) | inhibition [10]: 55%; inhibition [11]: 57.9% |
| 22.1 | > 100 | > 10 |  |  |  | O=C(O)[C@H]1C[C@@H]2C[C@H](CSc3nn[nH]n3)CC[C@@H]2CN1 | IC50 (Glutamate NMDA receptor [2]): > 100 µM; IC50 [5]: > 31.6 µM; IC50 [6]: 19.8 µM |
| > 100 | > 100 | > 100 | > 100 | > 100 | > 100 | CCOC(=O)[C@@H]1C[C@H]2C[C@@H](CCC(=O)NS(=O)(=O)c3ccccc3)CC[C@H]2CN1C(=O)OC |  |
| > 100 | > 100 | > 100 | > 100 | > 100 | > 100 | O=C(O)[C@@H]1C[C@H]2C[C@@H](CNc3nn[nH]n3)CC[C@H]2CN1 (racemic) |  |
